Reference: paper PMC3580179 (Biopharmaceutics & drug disposition, 2010)
Where “and” joins values, the source holds several entries; their conditions need not be identical. Identical values can stand only once. Like-named read-outs stand apart in the source and are kept apart here. Marks after values point to notes of the source that are not given here.

Tests used:
[1] = Pharmacokinetics after intravenous administration to rats; format: in vivo, male Sprague-Dawley rats; details: rat; for MRT / Vd / clearance / half-life / AUC(0-inf): male, Sprague-Dawley; for AUC(0-inf): AUC0-∞
Method in brief: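 Male Sprague-Dawley rats (250–300 g) with jugular vein cannulae, fed antioxidant-free AIN-76A diet and acclimatized 3 days. Single i.v. dose of 10 or 20 mg/kg via cannula in Cremophor EL/tween-80/ethanol/water (2:1:1:6). Blood (200 μL) sampled from 2 min to 36 h; plasma stored at −80°C and assayed by HPLC-UV. Non-compartmental analysis: log-linear trapezoidal AUC, CL = Dose/AUC0-∞, MRT = AUMC0-∞/AUC0-∞.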

Blood cell partitioning = format: in vitro ADME; details: rat, fresh pooled rat blood
Method in brief: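 Fresh pooled rat blood spiked 1:100 with test compound in methanol (final 10 μg/mL). Incubated 2 h at 37°C in a shaking water bath. Plasma separated at once by centrifugation and assayed by HPLC-UV to give the blood-to-plasma concentration ratio (CB/CP). Run in triplicate.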

[2] = Pharmacokinetics after oral administration to rats; format: in vivo, male Sprague-Dawley rats; details: rat; for Cmax / AUC(0-inf) / MRT / half-life: male, Sprague-Dawley, po
[3] = format: in vivo, Nrf2 wild type C57BL/6J (+/+) mice; details: for AUC / Cmax / MRT / Tmax: male, C57BL/6J, mouse, plasma
Method in brief: (§1)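 Age-matched male C57BL/6J mice, Nrf2 (+/+) or (−/−), 10–15 weeks old, on AIN-76A diet from 3 days before dosing. Dosed 500 mg/kg by oral gavage after an overnight fast, or 100 mg/kg i.p.; vehicle Cremophor EL/tween-80/ethanol/water (2:1:1:6). Composite sampling by heart puncture from 2 min (i.p. only) or 7.5 min to 36 h, three mice per time point. Non-compartmental analysis; t1/2 = ln2/kel from terminal slope.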

[4] = format: in vivo, Nrf2 knockout C57BL/6J (−/−) mice; details: for AUC0-∞ /Dose: Nrf2(−/−) mice; for AUC, folds increase: Nrf2(−/−) vs Nrf2(+/+) mice; for AUC / Cmax / MRT / Tmax / half-life: male, C57BL/6J, mouse, plasma
Method in brief: as §1

[5] = p.o. 250 mg/kg, regular emulsion

With `O=C(CC(=O)c1ccccc1)c1ccccc1` [DBM, 1,3-Diphenyl-1,3-propanedione] as the compound, how does the MRT ([1]; plasma, iv, 10 mg/kg) read?
The MRT was 10.4 ± 3.33 h.

What about the Vd ([1]; plasma, iv, 10 mg/kg) of the same compound?
The Vd was 6.75 ± 1.85 L/kg.

What about the clearance ([1]; plasma, iv, 10 mg/kg) of the same compound?
The clearance was 11.8 mL/min/kg.

What about the half-life ([1]; plasma, iv, 10 mg/kg) of the same compound?
Its half-life is 14.4 ± 5 h.

And the AUC(0-inf) ([1]; plasma, iv, 10 mg/kg, i.v. 10 mg/kg)?
Its AUC(0-inf) is 16500 ± 7850 ng·h/mL.

What about the MRT ([1]; plasma, iv, 20 mg/kg) of the same compound?
Its MRT is 10.2 ± 6.1 h.

And the Vd ([1]; plasma, iv, 20 mg/kg)?
The Vd was 7.35 ± 4.26 L/kg.

And the clearance ([1]; plasma, iv, 20 mg/kg)?
Its clearance is 12 mL/min/kg.

And the half-life ([1]; plasma, iv, 20 mg/kg)?
Its half-life is 12 ± 5.34 h.

And the AUC(0-inf) ([1]; plasma, iv, 20 mg/kg, i.v. 20 mg/kg)?
Its AUC(0-inf) is 27900 ± 2400 ng·h/mL.

And the clearance ([1]; whole blood, intravenous, 10 mg/kg)?
The clearance was ~12.7 mL/min/kg.

What about the “AUC0-∞ /Dose” value ([1]; i.v. 10 mg/kg, 10 mg/kg) of the same compound?
Its value is 1.65 (μg·h/mL)/(mg/kg) and 1.65 ± 0.79 (μg·h/mL)/(mg/kg).

And the “AUC0-∞” value ([1]; i.v. 20 mg/kg, 20 mg/kg)?
Its value is 28000 ± 2400 ng·h/mL.

What about the “AUC0-∞ /Dose” value ([1]; i.v. 20 mg/kg, 20 mg/kg) of the same compound?
Its value is 1.40 (μg·h/mL)/(mg/kg) and 1.40 ± 0.12 (μg·h/mL)/(mg/kg).

And the blood plasma ratio at 2 h, 10 μg/mL (Blood cell partitioning)?
Its blood plasma ratio at 2 h, 10 μg/mL is 0.93 ± 0.19.

What about the Cmax ([2]; in vivo, 250 mg/kg) of the same compound?
The Cmax was 2880 ± 740 ng/mL.

What about the AUC(0-inf) ([2]; plasma, 10 mg/kg) of the same compound?
Its AUC(0-inf) is 2250 ± 330 ng·h/mL.

What about the Cmax ([2]; plasma, 10 mg/kg) of the same compound?
The Cmax was 340 ± 40 ng/mL.

And the MRT ([2]; plasma, 10 mg/kg)?
Its MRT is 7.6 ± 2.3 h.

What about the half-life ([2]; plasma, 10 mg/kg) of the same compound?
Its half-life is 11 ± 3 h.

And the AUC(0-inf) ([2]; plasma, 50 mg/kg)?
The AUC(0-inf) was 9460 ± 1620 ng·h/mL.

What about the Cmax ([2]; plasma, 50 mg/kg) of the same compound?
The Cmax was 1500 ± 410 ng/mL.

What about the MRT ([2]; plasma, 50 mg/kg) of the same compound?
The MRT was 9.4 ± 2 h.

What about the half-life ([2]; plasma, 50 mg/kg) of the same compound?
Its half-life is 9.3 ± 2 h.

And the AUC(0-inf) ([2]; plasma, 250 mg/kg)?
Its AUC(0-inf) is 30400 ± 6890 ng·h/mL.

What about the Cmax ([2]; plasma, 250 mg/kg) of the same compound?
The Cmax was 3020 ± 660 ng/mL.

And the MRT ([2]; plasma, 250 mg/kg)?
The MRT was 12 ± 4.3 h.

And the half-life ([2]; plasma, 250 mg/kg)?
The half-life was 11 ± 8 h.

What about the “AUC0-∞ /Dose” value ([2]; p.o. 10 mg/kg, regular emulsion) of the same compound?
Its value is 0.225 ± 0.033 (μg·h/mL)/(mg/kg).

What about the “Ka (absorption rate constant)” value ([2]; p.o. 50 mg/kg, regular emulsion, Gastroplus three-compartment fitting) of the same compound?
The value was 0.029 ± 0.046 h⁻¹.

And the “AUC0-∞ /Dose” value [2, 5]?
The value was 0.122 ± 0.027 ^a (μg·h/mL)/(mg/kg).

What about the “fraction absorbed in GIT (deconvolution analysis)” value [2, 5] of the same compound?
The value was 10.8%.

What about the Tmax ([2]; p.o. 250 mg/kg, regular emulsion, 250 mg/kg) of the same compound?
The Tmax was 4.0 ± 2.0 h.

And the “AUC0-∞ /Dose” value ([3]; Nrf2(+/+) mice, i.p. 100 mg/kg)?
The value was 0.096 (μg·h/mL)/(mg/kg).

And the “AUC0-∞ /Dose” value ([3]; Nrf2(+/+) mice, p.o. 500 mg/kg)?
The value was 0.129 (μg·h/mL)/(mg/kg).

What about the “Apparent terminal t1/2” value ([3]; Nrf2(+/+) mice, p.o. 500 mg/kg, 500 mg/kg) of the same compound?
Its value is 6.09 h.

And the AUC ([3]; ip, 100 mg/kg)?
The AUC was 9620 ng·h/mL.

And the Cmax ([3]; ip, 100 mg/kg)?
Its Cmax is 4560 ng/mL.

And the MRT ([3]; ip, 100 mg/kg)?
Its MRT is 2.76 h.

And the Tmax ([3]; ip, 100 mg/kg)?
Its Tmax is 0.25 h.

And the AUC ([3]; po, 500 mg/kg)?
The AUC was 64600 ng·h/mL.

And the Cmax ([3]; po, 500 mg/kg)?
The Cmax was 23200 ng/mL.

And the MRT ([3]; po, 500 mg/kg)?
Its MRT is 4.73 h.

And the Tmax ([3]; po, 500 mg/kg)?
Its Tmax is 0.25 h.

And the peak plasma concentration ([3]; mice, i.p. 100 mg/kg, genotype not given, context Nrf2(+/+))?
The peak plasma concentration was 20.4 µM.

And the “AUC0-∞ /Dose” value ([4]; i.p. 100 mg/kg)?
Its value is 0.221 (μg·h/mL)/(mg/kg).

And the “AUC0-∞ /Dose” value ([4]; p.o. 500 mg/kg)?
The value was 0.171 (μg·h/mL)/(mg/kg).

And the “AUC, folds increase” value ([4]; i.p. 100 mg/kg)?
Its value is 2.3 fold.

What about the “AUC, folds increase” value ([4]; p.o. 500 mg/kg) of the same compound?
The value was 1.3 fold.

What about the “apparent terminal half-life, fold increase” value ([4]; Nrf2 knockout vs wild type mice, i.p. 100 mg/kg) of the same compound?
Its value is 2 fold.

And the AUC ([4]; ip, 100 mg/kg)?
The AUC was 22100 ng·h/mL.

What about the Cmax ([4]; ip, 100 mg/kg) of the same compound?
Its Cmax is 6860 ng/mL.

And the MRT ([4]; ip, 100 mg/kg)?
The MRT was 5.15 h.

What about the Tmax ([4]; ip, 100 mg/kg) of the same compound?
The Tmax was 0.25 h.

And the half-life ([4]; ip, 100 mg/kg)?
Its half-life is 5.04 h.

And the AUC ([4]; po, 500 mg/kg)?
The AUC was 85600 ng·h/mL.

What about the Cmax ([4]; po, 500 mg/kg) of the same compound?
The Cmax was 17400 ng/mL.

And the MRT ([4]; po, 500 mg/kg)?
The MRT was 6.36 h.

And the Tmax ([4]; po, 500 mg/kg)?
Its Tmax is 0.25 h.

What about the half-life ([4]; po, 500 mg/kg) of the same compound?
Its half-life is 8.52 h.
